IDH1 mut inh: IDH1 R132H (human) inhibition; O75874; IDH1 R132H reductase, diaphorase/resazurin fluorescence, 60 min; inhibition, % at 10 µM; 70,000 compounds, 0.18% hits; in the data active = inhibition above about 34%;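 also: 0% = DMSO and 100% = no enzyme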
Target sequence (O75874 whole entry R132H): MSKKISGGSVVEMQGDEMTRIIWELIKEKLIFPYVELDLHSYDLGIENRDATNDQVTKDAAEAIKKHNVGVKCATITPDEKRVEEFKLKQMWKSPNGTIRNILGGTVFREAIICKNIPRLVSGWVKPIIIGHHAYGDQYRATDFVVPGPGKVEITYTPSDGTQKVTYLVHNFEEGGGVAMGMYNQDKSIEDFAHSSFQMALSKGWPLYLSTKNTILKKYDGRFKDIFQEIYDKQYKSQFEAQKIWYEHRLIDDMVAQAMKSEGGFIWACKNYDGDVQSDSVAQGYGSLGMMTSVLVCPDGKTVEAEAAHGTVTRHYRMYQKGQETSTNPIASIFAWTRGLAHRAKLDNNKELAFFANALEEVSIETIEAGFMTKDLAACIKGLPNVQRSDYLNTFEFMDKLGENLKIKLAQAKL
KDM4C inh: KDM4C (human) demethylase inhibition; GST-KDM4C 2-372, H3K9me3 peptide, LANCE TR-FRET; inhibition, % at 12.5 µM; 96,000 compounds, 0.15% hits; Q9H3R0;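 active = mean replicate inhibition above about 25%, with at least 55% of replicates also reaching it, limit read from the data, passing the limit was not always enough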
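reagent = H3K9me3 peptide substrate, Fe(II), 2-oxoglutarate | system = GST-tagged GASC-1 (JMJD2C) catalytic fragment, aa 2-372 | amount = enzyme final amount 10 nM | read-out = Fall in 671/618 emission ratio as inhibition | medium = HEPES buffer, pH 7.5, plus ascorbate | schedule = 30 min reaction, 60 min detection, RT | measured by = LANCE TR-FRET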
T cruzi growth: inhibitors of T. cruzi proliferation. T. cruzi beta-gal in NIH3T3, GalScreen luminescence, 90 h. 77,000 compounds, 5.9% hits. inhibition, % at 8.34 µM;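 active = mean inhibition above about 93%, with at least 55% of replicates each passing it, limit read from the data, passing the limit was not always enough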
Pf Dd2 growth: P. falciparum Dd2 growth inhibition; SYBR Green, 72 h; hits give low values; activity change, % at 10 µM; 94,000 compounds, 2.3% hits; in the data active = activity change below about -80%
* hit, by the source's call; ? = inconclusive; . = no result shown; ! = not confirmed by another sample. A selection: hits, their analogues and other compounds. The true share with any hit is near 5.8%.

SMILES	IDH1 mut inh	KDM4C inh	T cruzi growth	Pf Dd2 growth
Cc1ccc(S(=O)(=O)N(C)C[C@H]2OCCCC[C@@H](C)Oc3ccc(NS(=O)(=O)c4cccs4)cc3C(=O)N([C@H](C)CO)C[C@@H]2C)cc1	-1.2	0.5	46.2	-15.9
Cc1noc(C)c1NC(=O)N(C)C[C@H]1Oc2c(NC(=O)Nc3ccc(C(F)(F)F)cc3)cccc2C(=O)N([C@@H](C)CO)C[C@H]1C	-0.9	0.7	89.8	-85.6*
Cc1noc(C)c1NC(=O)Nc1ccc2c(c1)C(=O)N([C@@H](C)CO)C[C@H](C)[C@@H](CN(C)Cc1ccccc1)OCCCC[C@@H](C)O2	2.5	-1.2	19.1	-23.8
Cc1ccccc1S(=O)(=O)NCC[C@@H]1CC[C@H](NC(=O)C2CCCC2)[C@@H](CO)O1	-0.3	2.3	.	-1.6
C[C@@H]1CN([C@@H](C)CO)C(=O)Cc2cc(NC(=O)Cc3cn(C)c4ccccc34)ccc2O[C@@H]1CN(C)Cc1ccc(Cl)c(Cl)c1	.	-0.8	82.4	-39.2
C[C@H]1CCCCO[C@H](CN(C)C(=O)CCC(F)(F)F)[C@@H](C)CN([C@@H](C)CO)C(=O)c2cc(NS(=O)(=O)c3ccc(Cl)cc3)ccc2O1	.	-0.6	75.4	-44.8
C[C@@H]1CN([C@@H](C)CO)C(=O)c2c(c3ccccc3n2C)-c2ccccc2CO[C@@H]1CN(C)Cc1cccc(C(F)(F)F)c1	.	5.6	.	-90.5*
C[C@@H]1CN([C@@H](C)CO)C(=O)c2cc(NC(=O)Cc3ccccc3)ccc2O[C@@H](C)CCCCO[C@@H]1CN(C)C(=O)Nc1cccc2ccccc12	4.4	-2.2	0.6	-94.4*
C[C@@H]1CN([C@H](C)CO)S(=O)(=O)c2ccc(C#Cc3ccccc3)cc2O[C@@H]1CN(C)S(C)(=O)=O	-1.2	-3.6	69.4	-40.2
COCC(=O)N1CC2(C1)CN(Cc1ccccn1)[C@@H](CO)c1[nH]c3cc(OC)ccc3c12	.	-2.4	.	-82.2*
C/C=C/c1ccc2c(c1)O[C@@H](CN(C)Cc1ccccc1)[C@@H](C)CN([C@H](C)CO)S2(=O)=O	-0.5	2.8	99.8	-21.8
C[C@@H]1CCCCO[C@H](CN(C)Cc2ccccc2)[C@@H](C)CN([C@H](C)CO)C(=O)c2cc(NC(=O)CCCCCC(=O)Nc3ccccc3N)ccc2O1	.	-1.3	.	-82.6*
COc1cccc(S(=O)(=O)N(C)C[C@@H]2OCc3ccccc3-c3c(n(C)c4ccccc34)C(=O)N([C@@H](C)CO)C[C@@H]2C)c1	0.3	-3.7	79.3	-85.5*
C[C@@H]1CCCCO[C@@H](CN(C)S(=O)(=O)c2ccccc2)[C@@H](C)CN([C@H](C)CO)C(=O)c2cc(NC(=O)Nc3ccccc3)ccc2O1	0.5	0.0	35.6	-59.0
CC(C)NC(=O)Nc1ccc2c(c1)CC(=O)N([C@@H](C)CO)C[C@@H](C)[C@H](CN(C)Cc1ccc(Cl)c(Cl)c1)O2	-1.8	0.5	.	-82.0*
C[C@@H]1CN([C@H](C)CO)S(=O)(=O)c2ccc(C#Cc3ccc(F)cc3)cc2O[C@H]1CN(C)C(=O)NC1CCCC1	8.1	-5.2	86.1	4.0
CC(C)NC(=O)Nc1ccc2c(c1)CC(=O)N([C@@H](C)CO)C[C@@H](C)[C@H](CN(C)Cc1ccncc1)O2	43.0*	1.2	.	2.6
Cc1ccc(S(=O)(=O)Nc2ccc3c(c2)C(=O)N([C@@H](C)CO)C[C@H](C)[C@H](CN(C)C(=O)Nc2cccc4ccccc24)OCCCC[C@@H](C)O3)cc1	.	-1.7	68.5	?
COc1ccc2c3c(n(C)c2c1)[C@@H](CO)NCC31CCN(Cc2ccccc2F)CC1	.	-1.0	.	-78.0
COc1ccc(S(=O)(=O)N(C)C[C@@H]2OCCCC[C@H](C)Oc3ccc(NC(=O)Nc4ccc5c(c4)OCO5)cc3C(=O)N([C@H](C)CO)C[C@H]2C)cc1	1.6	16.9	40.4	-82.0*
C[C@@H]1CN([C@H](C)CO)C(=O)c2cc(NC(=O)C3CCCCC3)ccc2O[C@@H]1CN(C)Cc1ccc(C(=O)Nc2ccccc2N)cc1	.	-0.7	48.0	-83.3*
C[C@H](CO)N1C[C@H](C)[C@H](CN(C)S(=O)(=O)c2ccccc2)Oc2ncc(C#Cc3cccc(F)c3)cc2C1=O	0.9	-2.8	50.3	-31.4
C[C@@H]1CN([C@@H](C)CO)C(=O)c2cccc(NS(=O)(=O)c3ccc(Cl)cc3)c2O[C@@H]1CN(C)Cc1ccc(C(=O)Nc2ccccc2N)cc1	.	-0.8	98.7	-92.3*
Cc1ccc(S(=O)(=O)N(C)C[C@@H]2OCCCC[C@@H](C)Oc3ccc(NC(=O)Nc4ccccc4)cc3C(=O)N([C@@H](C)CO)C[C@@H]2C)cc1	.	0.5	24.8	-90.9*
O=C(Nc1ccc(C(F)(F)F)cc1)N1C[C@@H]2N[C@H](C1)C2c1ccc(-c2cccc(F)c2)cc1 (some centres not stated)	.	1.7	.	-83.5*!
SMILES	IDH1 mut inh	KDM4C inh	T cruzi growth	Pf Dd2 growth
O=C(NCCCn1ccnc1)c1cc(-c2ccc(Br)cc2)nc2ccccc12	41.7*	.	.	.
COc1ccc(NC(=O)N2CC3(C2)CN(C(=O)C2CCC2)[C@@H](CO)c2c3c3ccc(OC)cc3n2C)cc1	.	0.7	.	-29.2
C[C@@H]1CCCCO[C@@H](CN(C)C(=O)Nc2ccc3c(c2)OCO3)[C@H](C)CN([C@@H](C)CO)C(=O)c2cc(NS(=O)(=O)c3ccccc3)ccc2O1	.	0.6	50.0	-1.2
C[C@@H]1CCCCO[C@@H](CN(C)C(=O)Nc2cccc3ccccc23)[C@H](C)CN([C@H](C)CO)C(=O)c2cc(NC(=O)c3ccncc3)ccc2O1	.	-2.5	60.2	-84.5*
COc1ccc(C(=O)Nc2ccccc2C(=O)OCc2cccc([N+](=O)[O-])c2)cc1	-0.1	.	.	.
COc1ccc(CN(C)C[C@H]2Oc3ccc(NS(=O)(=O)c4ccc(OC)cc4)cc3CC(=O)N([C@H](C)CO)C[C@H]2C)cc1	.	-0.2	83.7	12.8
CC(C)NC(=O)N(C)C[C@H]1Oc2ncc(C#Cc3ccccc3F)cc2C(=O)N([C@H](C)CO)C[C@H]1C	-1.8	-2.4	72.4	-55.4
COc1ccc(CN(C)C[C@H]2OCCCC[C@@H](C)Oc3ccc(NC(=O)CCCCCC(=O)Nc4ccccc4N)cc3C(=O)N([C@H](C)CO)C[C@@H]2C)cc1	.	1.2	.	-83.1*
C[C@@H]1CN([C@H](C)CO)C(=O)c2cc(NC(=O)Cc3ccccc3)ccc2O[C@@H](C)CCCCO[C@@H]1CN(C)S(=O)(=O)c1ccc(F)cc1	-0.2	0.3	72.7	-88.8*
Cc1noc(C)c1S(=O)(=O)N(C)C[C@@H]1OCCCC[C@H](C)Oc2ccc(NC(=O)c3ccccc3)cc2C(=O)N([C@@H](C)CO)C[C@H]1C	.	-0.6	11.4	-88.0*
C[C@H](CO)N1C[C@H](C)[C@H](CN(C)Cc2ccncc2)Oc2ncc(/C=C/c3ccccc3)cc2C1=O	0.4	0.2	61.2	-13.5
C[C@@H]1CN([C@@H](C)CO)C(=O)c2cccc(NC(=O)NC3CCCCC3)c2O[C@@H]1CN(C)Cc1ccc(C(=O)Nc2ccccc2N)cc1	.	-1.2	65.3	-89.9*
COc1ccc2c3c(n(C)c2c1)[C@H](CO)NCC31CCN(Cc2ccc(Cl)cc2)CC1	.	-1.4	.	-91.0*

Assay outcomes deposited in PubChem BioAssay by Broad Institute.
